Source: PMC7347020 (Science (New York, N.Y.), 2020)
Read-outs that look alike come from different tables or passages of the source. One block for each compound: values may come before it.

Legend:
[1] = test system: CATΔHD; settings: cited from earlier work
[2] = target: T1, PARP-1 (Homo sapiens, UniProt P09874); assay: Classification of PARPi by allosteric effects; settings: based on HXMS and DNA binding studies
[3] = target: T1, PARP-1; assay: SPR dissociation kinetics of PARP-1 from SSB-DNA; assay type: binding
[4] = target: T2, PARP-1 W318R (Homo sapiens, UniProt P09874, W318R); assay: FP DNA competition, W318R mutant; assay type: binding
T2 sequence (P09874 whole entry W318R): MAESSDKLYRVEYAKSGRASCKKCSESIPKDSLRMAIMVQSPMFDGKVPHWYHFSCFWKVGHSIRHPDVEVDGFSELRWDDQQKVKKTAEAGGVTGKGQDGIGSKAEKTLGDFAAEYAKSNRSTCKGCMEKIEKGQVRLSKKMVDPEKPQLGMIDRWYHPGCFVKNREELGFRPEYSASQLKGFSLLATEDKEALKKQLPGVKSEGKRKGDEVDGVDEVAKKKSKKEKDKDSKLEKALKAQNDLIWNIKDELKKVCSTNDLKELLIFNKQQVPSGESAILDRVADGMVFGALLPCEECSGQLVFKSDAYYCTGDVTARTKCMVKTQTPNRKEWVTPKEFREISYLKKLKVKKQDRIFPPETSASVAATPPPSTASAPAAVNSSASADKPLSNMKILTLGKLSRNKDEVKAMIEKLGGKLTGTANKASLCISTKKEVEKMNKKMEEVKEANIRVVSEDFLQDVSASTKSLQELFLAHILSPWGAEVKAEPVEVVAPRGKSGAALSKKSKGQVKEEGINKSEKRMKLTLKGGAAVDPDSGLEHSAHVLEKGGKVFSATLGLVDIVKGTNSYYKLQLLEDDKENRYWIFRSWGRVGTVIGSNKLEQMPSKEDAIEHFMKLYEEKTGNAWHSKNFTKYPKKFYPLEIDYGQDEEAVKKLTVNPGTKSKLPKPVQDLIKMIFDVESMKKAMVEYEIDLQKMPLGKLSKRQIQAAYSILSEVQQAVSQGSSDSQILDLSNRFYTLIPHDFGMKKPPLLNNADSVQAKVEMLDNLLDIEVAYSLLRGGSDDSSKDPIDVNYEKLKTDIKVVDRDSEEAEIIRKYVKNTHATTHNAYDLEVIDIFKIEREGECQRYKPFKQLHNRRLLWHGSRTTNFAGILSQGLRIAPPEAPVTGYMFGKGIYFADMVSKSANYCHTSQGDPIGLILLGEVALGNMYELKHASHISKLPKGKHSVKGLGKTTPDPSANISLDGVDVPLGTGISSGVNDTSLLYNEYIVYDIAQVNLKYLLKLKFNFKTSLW
In short: (§1)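 Fluorescence polarization competition used FAM-labeled SSB-DNA bound by the PARP-1 variant, challenged with unlabeled SSB-DNA, with or without test compound.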

[5] = target: T3, PARP-1 D766/770A (Homo sapiens, UniProt P09874, D766A/D770A); assay: HXMS of PARP-1 D766/770A/SSB-DNA; settings: D766/770A mutant
T3 sequence (P09874 whole entry D766A/D770A): as the sequence (P09874 whole entry W318R) above, with R318W, D766A, D770A counted along it
In short: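 PARP-1 (2.6 μM) was mixed with SSB-DNA (5 μM) and, where applicable, inhibitor (5.2 μM). Deuterium on-exchange ran at RT in 10 mM HEPES pD 7.0, 150 mM NaCl (final 75% D2O). Samples were quenched in ice-cold buffer, frozen in liquid nitrogen, pepsin-digested, separated on C18 and analysed by electrospray MS for per-peptide deuteration.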

[6] = target: T3, PARP-1 D766/770A; assay: FP DNA competition, D766/770A mutant; assay type: binding
In short: as §1

[7] = target: T1, PARP-1; settings: cited from earlier work
[8] = target: T1, PARP-1; assay: HXMS of WT PARP-1/SSB-DNA complex; settings: PARP-1/SSB-DNA complex with versus without inhibitor
[9] = target: WT PARP-1 (Homo sapiens, UniProt P09874); assay: FP DNA competition; assay type: binding; settings: WT PARP-1, with or without inhibitor
WT PARP-1, sequence (P09874 whole entry, the tested form may be a part): as the sequence (P09874 whole entry W318R) above, with R318W counted along it

[10] = target: PARP-1 CAT (Homo sapiens, UniProt P09874); assay: DSF thermal stability, CAT domain; assay type: binding
PARP-1 CAT, sequence (P09874 661-1014 limits assumed): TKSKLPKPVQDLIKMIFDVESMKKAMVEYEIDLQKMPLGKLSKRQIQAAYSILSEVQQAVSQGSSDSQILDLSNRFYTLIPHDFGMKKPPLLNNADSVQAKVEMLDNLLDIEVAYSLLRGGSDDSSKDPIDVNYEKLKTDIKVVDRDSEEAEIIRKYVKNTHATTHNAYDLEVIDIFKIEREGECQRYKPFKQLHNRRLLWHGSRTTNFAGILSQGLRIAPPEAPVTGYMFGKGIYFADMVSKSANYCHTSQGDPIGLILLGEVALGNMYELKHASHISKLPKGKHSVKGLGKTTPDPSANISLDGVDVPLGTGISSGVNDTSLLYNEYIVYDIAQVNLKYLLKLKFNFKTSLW
In short: (§2)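 Protein melting temperature was measured by differential scanning fluorimetry with and without test compound. ΔTM was taken as TM with compound minus TM without compound.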

[11] = target: T2, PARP-1 W318R; assay: HXMS of PARP-1 W318R/SSB-DNA; settings: W318R mutant
[12] = test system: CATΔHD; assay: DSF thermal stability, CATΔHD; assay type: binding
In short: as §2

[13] = target: T1, PARP-1; assay: FP DNA binding affinity of PARP-1 for SSB-DNA
[14] = target: T4, PARP-1 R591C (Homo sapiens, UniProt P09874, R591C); assay: FP DNA competition, R591C mutant; assay type: binding
T4 sequence (P09874 whole entry R591C): as the sequence (P09874 whole entry W318R) above, with R318W, R591C counted along it
In short: as §1

[15] = target: T4, PARP-1 R591C; assay: HXMS of PARP-1 R591C/SSB-DNA; settings: R591C mutant
[16] = test system: CAL51 PARP-1−/− cells transfected with PARP-1-GFP; assay: Microirradiation assay, PARP-1-GFP residence at DNA damage sites; assay type: cell-based
[17] = test system: CAPAN-1 cells; assay: Cell survival assay, CAPAN-1; assay type: cell-based; settings: cell survival experiment
[18] = test system: MMS-treated CAPAN-1 cells; assay: Chromatin fractionation assay; assay type: cell-based; settings: 1, 10 and 25 μM, 0.01% MMS
In short: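 Chromatin fractionation measured chromatin-bound PARP-1 in cells exposed to 0.01% MMS, with or without test compound.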

[19] = test system: parental or PARP-1−/− cells; assay: Survival assay, parental or PARP-1−/− cells; assay type: cell-based; settings: low concentrations; parental versus PARP-1−/−
[20] = test system: SUM149PT-BRCA1mut and SUM149PT-BRCA1rev cells; assay: Cell survival assay, SUM149PT-BRCA1mut versus SUM149PT-BRCA1rev; assay type: cell-based
[21] = test system: ADP-ribosylation activity in cells; assay: Measurement of PAR in cells; assay type: cell-based; settings: 0.01, 0.1, 1 and 10 μM, 0.01% MMS
In short: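 Cells were co-treated with test compound and 0.01% MMS. Cellular poly(ADP-ribose) was detected by western blot with an anti-pan-ADP-ribose binding reagent.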

[22] = target: T1, PARP-1; assay: PARP-1 catalytic inhibition; assay type: biochemical; settings: catalytic inhibitory potency; not shown
[23] = test system: MMS-treated CAPAN-1 cells; settings: cited from earlier work

T1 sequence (P09874 whole entry): as the sequence (P09874 whole entry W318R) above, with R318W counted along it

influence on dissociation (kd) of PARP-1 from a DNA break (in words) [3]: markedly slowed release from DNA
PARP-1 retention on SSB-DNA [4]: unaffected
allosteric effect on PARP-1 (HX changes) [5]: no longer influenced PARP-1 allostery
PARP-1 release from / retention on a DNA break [6]: insensitive
PARPi type by allosteric effect [2]: Type I
binding to PARP-1 CAT [10]: bound
binding to CATΔHD [12]: bound
PARP-1 retention on SSB-DNA [14]: unaffected
SMILES: Nc1ncnc2c1ncn2[C@@H]1O[C@H](C(=O)N2CCN(CC(=O)Nc3cccc4c3CNC4=O)CC2)[C@@H](O)[C@H]1O [EB-47]
affinity for PARP-1 [7]: nM range
allosteric effect on PARP-1 (HX changes) [8]: highly localized destabilization of the helical domain (HD)
PARP-1 retention on SSB-DNA [9]: increased the retention of WT PARP-1 on DNA
allosteric effect on PARP-1 (HX changes) [11]: destabilization of the αB and αF helices of the HD
influence on PARP-1 SSB DNA binding affinity (in words) [13]: large increase in SSB DNA binding affinity
allosteric effect on PARP-1 (HX changes) [15]: destabilization of the αB and αF helices of the HD

PARP-1 release from / retention on a DNA break [6]: still retained on DNA
PARP-1 retention on SSB-DNA [9]: strong PARP-1 retention on a DNA break
PARPi type by allosteric effect [2]: Type I
increase in PARP-1 affinity for DNA relative to no inhibitor ([13]; WT PARP-1): 3.5 fold
IC50 [22]: 2.6 nM
SMILES: COC(=O)c1cnc(N2CCN(C(=O)c3ccc(-c4nc5c(C(N)=O)cccc5[nH]4)cc3)CC2)nc1 [UKTT15]
PARP-1-GFP residence time at sites of UV laser-induced damage [16]: increase in the PARP-1-GFP residence time
killing of CAPAN-1 cells [17]: more efficient than veliparib
PARP-1 trapping on DNA in cells [18]: increased ability to trap PARP-1 on DNA
allosteric effect on PARP-1 (HX changes) [8]: profound changes to the HX behavior of PARP-1
PARP-1 dependence of cell killing [19]: required PARP-1 expression
BRCA selectivity of cell killing [20]: killing of the SUM149-BRCA1mut cells at a lower concentration compared to the SUM149PT-BRCA1rev cells
inhibition of ADP-ribosylation activity in cells (PAR levels) [21]: not better than veliparib

Further lines, the compound ahead of its results:

SMILES: NC(=O)c1cccc([C@@H]2O[C@H](COP(=O)(O)OP(=O)(O)OC[C@H]3O[C@@H](n4cnc5c(N)ncnc54)[C@H](O)[C@@H]3O)[C@@H](O)[C@H]2O)c1 [BAD, benzamide adenine dinucleotide]
binding to CAT versus CATΔHD [1]: only bind to CATΔHD
PARPi type by allosteric effect [2]: Type I

SMILES: NC(=O)c1ccc[n+]([C@@H]2O[C@H](COP(=O)([O-])OP(=O)(O)OC[C@H]3O[C@@H](n4cnc5c(N)ncnc54)[C@H](O)[C@@H]3O)[C@@H](O)[C@H]2O)c1 [NAD^+]
binding to CAT versus CATΔHD [1]: only bind to CATΔHD

SMILES: NC(=O)c1cccc2cn(-c3ccc([C@@H]4CCCNC4)cc3)nc12 [niraparib]
influence on dissociation (kd) of PARP-1 from a DNA break (in words) [3]: slightly accelerated release
allosteric effect on PARP-1 (HX changes) [8]: stronger allosteric effects to the HD
PARPi type by allosteric effect [2]: Type III
decrease in PARP-1 SSB DNA binding affinity [13]: 3–5 fold

SMILES: CNCc1ccc(-c2[nH]c3cc(F)cc4c3c2CCNC4=O)cc1 [rucaparib]
influence on dissociation (kd) of PARP-1 from a DNA break (in words) [3]: slightly accelerated release
allosteric effect on PARP-1 (HX changes) [8]: stronger allosteric effects to the HD
PARPi type by allosteric effect [2]: Type III
decrease in PARP-1 SSB DNA binding affinity [13]: 3–5 fold

SMILES: Cn1ncnc1[C@H]1c2n[nH]c(=O)c3cc(F)cc(c23)N[C@@H]1c1ccc(F)cc1 [talazoparib]
PARP-1 trapping in cells [23]: most efficient trapper of the clinical inhibitors

SMILES: C[C@]1(c2nc3c(C(N)=O)cccc3[nH]2)CCCN1 [veliparib]
influence on dissociation (kd) of PARP-1 from a DNA break (in words) [3]: slightly accelerated release
PARP-1 trapping in cells ([23]; chromatin fractionation): poor PARP-1 trapper
allosteric effect on PARP-1 (HX changes) [8]: stronger allosteric effects to the HD
PARP-1 retention on SSB-DNA [9]: not significant
PARPi type by allosteric effect [2]: Type III
decrease in PARP-1 SSB DNA binding affinity [13]: 3–5 fold
